≈ marks a conversion by molar mass, not a printed value.
Experiments:
[1] = tested on: Bacillus subtilis; experiment: Antimicrobial activity against Bacillus subtilis ATCC 6633 after 24 hrs by agar well diffusion method; assay type: functional
How it was run: (§1)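 Agar well diffusion. Inocula of 100 µL: bacteria 1 × 10^8 CFU/mL on nutrient agar, yeast 1 × 10^6 CFU/mL on Sabouraud dextrose agar, fungi 1 × 10^4 spore/mL on potato dextrose agar. 10 mm wells received 100 µL of compound at 100 mg/mL in DMSO. Bacteria incubated 24 h at 37 °C, fungi 48 h at 28 °C. Controls were DMSO, ciprofloxacin 50 µg/mL and ketoconazole 50 µg/mL. Inhibition zone diameter in mm, scored N.A. to ++++, average of triplicates.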

[2] = tested on: Priestia megaterium; experiment: Antimicrobial activity against Bacillus megaterium ATCC 9885 after 24 hrs by agar well diffusion method; assay type: functional; how it was run: as §1
[3] = tested on: Staphylococcus aureus; experiment: Antimicrobial activity against Staphylococcus aureus ATCC 29213 after 24 hrs by agar well diffusion method; assay type: functional; how it was run: as §1
[4] = tested on: Klebsiella pneumoniae; experiment: Antimicrobial activity against Klebsiella pneumoniae ATCC 13883 after 24 hrs by agar well diffusion method; assay type: functional; how it was run: as §1
[5] = tested on: Pseudomonas aeruginosa; experiment: Antimicrobial activity against Pseudomonas aeruginosa ATCC 27953 after 24 hrs by agar well diffusion method; assay type: functional; how it was run: as §1
[6] = tested on: Escherichia coli; experiment: Antimicrobial activity against Escherichia coli ATCC 25922 after 24 hrs by agar well diffusion method; assay type: functional; how it was run: as §1
[7] = tested on: Candida albicans; experiment: Antimicrobial activity against Candida albicans NRRL Y-477 after 48 hrs by agar well diffusion method; assay type: functional; how it was run: as §1
[8] = tested on: Aspergillus niger; experiment: Antimicrobial activity against Aspergillus niger after 48 hrs by agar well diffusion method; assay type: functional; how it was run: as §1
[9] = Antioxidant activity assessed as ABTS radical scavenging activity at 2 mM; assay type: functional
How it was run: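 ABTS (60 µM, 2 mL) was oxidized with MnO2 (25 mg/mL, 3 mL) in 0.1 M phosphate buffer pH 7, then centrifuged and filtered, with A734 adjusted to about 0.5. 50 µL of 2 mM compound in MeOH/phosphate buffer (1:1) was added. Colour loss expressed as % inhibition. L-ascorbic acid was the standard; blank and negative controls used MeOH/buffer.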

[10] = Antioxidant activity in rat erythrocytes assessed as inhibition of peroxyl radicals-induced hemolysis at 2 mM after 2 hrs; assay type: functional; conditions: Erythrocyte, read-out: INH
How it was run: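 Rat blood from cardiac puncture, heparinized. Erythrocytes were washed three times in 0.15 M NaCl. A 10% suspension in PBS pH 7.4 was mixed with an equal volume of 200 mM AAPH in PBS containing sample, then shaken at 37 °C for 2 h. Mixture diluted with 8 volumes of PBS and centrifuged; supernatant A540 compared with a water-lysed sample for complete hemolysis. L-ascorbic acid was the positive control. Mean ± SD.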

[11] = Cytotoxicity against mouse EAC cells assessed as cell viability using trypan blue staining after 2 hrs by hemocytometer analysis; assay type: functional, cell-based; conditions: Ehrlich
[12] = tested on: Bacillus subtilis; experiment: Antimicrobial activity against Bacillus subtilis ATCC 6633 after 24 hrs by two fold serial dilution technique; assay type: functional; conditions: ATCC 6633, 24 h
How it was run: (§2)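 Tested only compounds giving inhibition zones ≥ 16 mm, by two-fold serial dilution in nutrient broth. Final concentrations were […], 175, 87.5, 43.8 and 21.9 µg/mL. Each 5 mL tube received 0.1 mL inoculum of about 1 × 10^8 CFU/mL and was incubated 24 h at 37 °C. MIC was the lowest concentration with no growth.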

[13] = tested on: Staphylococcus aureus; experiment: Antimicrobial activity against Staphylococcus aureus ATCC 29213 after 24 hrs by two fold serial dilution technique; assay type: functional; conditions: ATCC 29213, 24 h; how it was run: as §2
[14] = tested on: Klebsiella pneumoniae; experiment: Antimicrobial activity against Klebsiella pneumoniae ATCC 13883 after 24 hrs by two fold serial dilution technique; assay type: functional; conditions: ATCC 13883, 24 h; how it was run: as §2
[15] = tested on: Priestia megaterium; experiment: Antimicrobial activity against Bacillus megaterium ATCC 9885 after 24 hrs by two fold serial dilution technique; assay type: functional; conditions: ATCC 9885, 24 h; how it was run: as §2
[16] = tested on: Pseudomonas aeruginosa; experiment: Antimicrobial activity against Pseudomonas aeruginosa ATCC 27953 after 24 hrs by two fold serial dilution technique; assay type: functional; conditions: ATCC 27953, 24 h; how it was run: as §2
[17] = tested on: Escherichia coli; experiment: Antimicrobial activity against Escherichia coli ATCC 25922 after 24 hrs by two fold serial dilution technique; assay type: functional; conditions: ATCC 25922, 24 h; how it was run: as §2

| MIC [12] [µg/mL] | MIC [13] [µg/mL] | MIC [14] [µg/mL] | MIC [15] [µg/mL] | MIC [16] [µg/mL] | MIC [17] [µg/mL] | SMILES | diameter of the inhibition zone (DIZ) [1] | diameter of the inhibition zone (DIZ) [2] | diameter of the inhibition zone (DIZ) [3] | diameter of the inhibition zone (DIZ) [4] | diameter of the inhibition zone (DIZ) [5] | diameter of the inhibition zone (DIZ) [6] | diameter of the inhibition zone (DIZ) [7] | diameter of the inhibition zone (DIZ) [8] | inhibition [9] [%] | percent hemolysis at 2000 µM [10] [%] | IC50 [11] [µg/mL] |
| --- | --- | --- | --- | --- | --- | --- | --- | --- | --- | --- | --- | --- | --- | --- | --- | --- | --- |
|  |  |  |  |  |  | C/C(=N\N=C1\NC(=O)/C(=C/c2ccc(F)cc2)S1)c1nc(-c2ccccc2)[nH]c1C | <=4 mm | <=4 mm | <=4 mm | <=4 mm | <=4 mm | <=4 mm | <=4 mm | <=4 mm | 79.2 | 1.4 | 14.5 (≈ 34.6 µM) |
| 43.8 (≈ 140 µM) | 43.8 (≈ 140 µM) | 21.9 (≈ 69.9 µM) |  |  |  | C/C(=N\N=C1\NC(=O)CS1)c1nc(-c2ccccc2)[nH]c1C | 16 mm | <=4 mm | 16 mm | 16 mm | <=4 mm | <=4 mm | <=4 mm | <=4 mm |  |  |  |
|  |  |  |  |  |  | C/C(=N\N=C1\N=C(c2cc3ccccc3oc2=O)CS1)c1nc(-c2ccccc2)[nH]c1C | <=4 mm | <=4 mm | <=4 mm | <=4 mm | <=4 mm | <=4 mm | <=4 mm | <=4 mm | 61.6 | 2.5 | 125 (≈ 283 µM) |
| 43.8 (≈ 117 µM) | 29.1 (≈ 77.9 µM) |  |  |  |  | C/C(=N\N=C1\N=C(c2ccccc2)CS1)c1nc(-c2ccccc2)[nH]c1C | 16 mm | <=4 mm | 16 mm | 10 mm | 10 mm | 10 mm | <=4 mm | <=4 mm | 79.3 | 2.75 | 19.5 (≈ 52.2 µM) |
|  |  |  |  |  |  | C/C(=N\N=C1\N=C2N=c3ccccc3=NC2S1)c1nc(-c2ccccc2)[nH]c1C (configuration not stated) | <=4 mm | <=4 mm | <=4 mm | <=4 mm | <=4 mm | <=4 mm | <=4 mm | <=4 mm | 37.4 | 1.1 | 4.25 (≈ 10.6 µM) |
| 43.8 (≈ 113 µM) | 21.9 (≈ 56.5 µM) |  | 21.9 (≈ 56.5 µM) | 21.9 (≈ 56.5 µM) | 21.9 (≈ 56.5 µM) | C/C(=N\NC(=O)/C(C#N)=C\c1ccc(F)cc1)c1nc(-c2ccccc2)[nH]c1C | 16 mm | >=21 mm | >=21 mm | 10 mm | 16 mm | 16 mm | <=4 mm | <=4 mm | 68.6 | 0.86 | 85.2 (≈ 220 µM) |
|  |  |  |  |  |  | C/C(=N/NC(=O)c1cc2ccc(O)cc2oc1=N)c1nc(-c2ccccc2)[nH]c1C | <=4 mm | <=4 mm | <=4 mm | <=4 mm | <=4 mm | <=4 mm | <=4 mm | <=4 mm | 4.56 | 5.55 | 150 (≈ 375 µM) |
|  |  |  |  |  |  | C/C(=N\N=C1\N=C(c2cc3ccccc3o2)CS1)c1nc(-c2ccccc2)[nH]c1C | <=4 mm | <=4 mm | <=4 mm | <=4 mm | <=4 mm | <=4 mm | <=4 mm | <=4 mm | 39.9 | 1.9 | 21.5 (≈ 52 µM) |
|  |  |  |  |  |  | CC1=NC(=N/N=C(\C)c2nc(-c3ccccc3)[nH]c2C)/S/C1=N\Nc1ccc(Cl)cc1 | <=4 mm | <=4 mm | <=4 mm | <=4 mm | <=4 mm | <=4 mm | <=4 mm | <=4 mm | 40.7 | 1.7 | 20.2 (≈ 45 µM) |
| 10.9 (≈ 32.9 µM) | 21.9 (≈ 66.1 µM) | 10.9 (≈ 32.9 µM) | 21.9 (≈ 66.1 µM) | 10.9 (≈ 32.9 µM) | 21.9 (≈ 66.1 µM) | O=C(O)c1cn(C2CC2)c2cc(N3CCNCC3)c(F)cc2c1=O [CIPROFLOXACIN] | >=21 mm | 16 mm | 16 mm | >=21 mm | >=21 mm | 16 mm | <=4 mm | <=4 mm |  |  |  |
| 87.5 (≈ 320 µM) |  |  |  |  |  | C/C(=N\NC(N)=S)c1nc(-c2ccccc2)[nH]c1C | 16 mm | 10 mm | 5 mm | 10 mm | <=4 mm | <=4 mm | <=4 mm | <=4 mm | 60.2 | 2.45 | 4.18 (≈ 15.3 µM) |

— ChEMBL document CHEMBL1770090, “Synthesis, antimicrobial, antioxidant, anti-hemolytic and cytotoxic evaluation of new imidazole-based heterocycles” (Eur J Med Chem, 2011)
